The text below walks through data of paper PMC12423902 (ACS Omega, 2025).

A word on the IC50: it is the concentration that inhibits the measured activity by half. What is called Ki is a dissociation constant, usually derived from enzyme kinetics or from competition with a known ligand. One may read the inhibition as the percentage by which the read-out fell short of the control. One may read the Cmax as the highest concentration seen after dosing.

Read-outs that look alike come from different tables or passages of the source.

The target of one data set is FASN KR domain (Gallus gallus, UniProt P12276). Put plainly: time-dependent inhibition of the KR domain. Format: biochemical, chicken.
For the next data set, the system named is MCF-7. Put plainly: cell viability assay. To be noted: Homo sapiens, MCF7, 24 h, read-out: IC50, cell viability. The class given is cell-based. An outline of the steps:
(§1)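 Cells were grown in DMEM with 10% FBS at 37 °C and 5% CO2. They were seeded at 1 × 10^6 cells/mL and allowed to attach overnight before treatment. Medium was then replaced with drug-free medium containing CCK-8 reagent, incubated 1 h at 37 °C, and read at 450 nm. Six replicates were run on three separate occasions.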

For data set [1], the target named is T1, FASN (Gallus gallus, UniProt P12276). Kind of data set: enzyme kinetics study. Format: biochemical, chicken. Conditions: for Ki: Inhibition constant K is. An outline of the steps: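 Purified chicken FASN, overall reaction at 340 nm (NADPH). One substrate was varied with the others fixed. Ac-CoA varied with Mal-CoA 10 μM and NADPH 35 μM, test compound 0–5.86 μM. Mal-CoA varied with Ac-CoA 3 μM and NADPH 35 μM, test compound 0–6.88 μM. NADPH varied with Ac-CoA 3 μM and Mal-CoA 10 μM, test compound 0–9.12 μM. Lineweaver–Burk plots; Kis/Kii from secondary plots; points are means of 2–5 experiments.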

In data set [2] the target is T1, FASN. Put plainly: time-dependent. The class given is biochemical, chicken. An outline of the steps:
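FASN was incubated at 25 °C with various test compound concentrations. Aliquots taken at set intervals were assayed for residual overall activity. kobs came from ln(At/A0) = −kobs·t. For substrate protection, Ac-CoA, Mal-CoA or NADPH (10 μM each) was present during inactivation, compared with no substrate. In a separate series, FASN (0.60 μM) was preincubated with 6.6 μM test compound plus rising Ac-CoA, and 1/kobs was plotted against Ac-CoA.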

Another data set relates to MDA-MB-231. Put plainly: cell viability assay. Format: cell-based. To be noted: Homo sapiens, MDA-MB-231, 24 h, read-out: IC50, cell viability. The method in brief:
as §1

Data set [3] has as its target T1, FASN. Kind of data set: FASN overall reaction inhibition. The class given is biochemical, chicken. The method in brief: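 Overall reaction of purified chicken liver FASN at 37 °C, read as initial rate of NADPH absorbance loss at 340 nm. The test compound was added before the last substrate, which started the reaction; DMSO was below 0.5% (v/v). Relative activity was Ai/A0 × 100%. IC50 came from a plot of relative activity versus concentration. Single-point data at 10.0 μM are mean ± SD, n = 3 independent experiments.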

For data set [4] the following is noted: ref number not given, cited from earlier work.
Data set [5] deals with FASN ER domain (enoyl reduction) (Gallus gallus, UniProt P12276). Put plainly: enoyl reduction partial reaction of FASN. Conditions: 10.0 μM phloretin. The class given is biochemical, chicken. An outline of the steps: (§2)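 Chicken liver FASN was purified by two-step ammonium sulfate precipitation, DEAE-cellulose and Blue-Sepharose chromatography, and stored at −70 °C. Partial reactions (β-ketoacyl reduction, enoyl reduction, AcAc-CoA reduction) were run at 37 °C after 10 min equilibration. The test compound was at 10.0 μM, with DMSO below 0.5% (v/v). Initial velocity came from the NADPH decrease at 340 nm. Relative activity was Ai/A0 × 100%, given as mean ± SD of three independent experiments.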

The test system of data set [6] is FASN expression in MDA-MB-231 and MCF-7 cells. Kind of data set: Western blot analysis of FASN expression in breast cancer cells. Format: cell-based, human. Conditions: 60–90 μM, 24 h, both cell lines. The method in brief: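 Cells in DMEM/10% FBS were treated 24 h with test compound, washed with PBS, lysed in RIPA and sonicated. Protein was measured by BCA, and 20 μg per lane was run on 8% SDS-PAGE and transferred to PVDF. Membranes were blocked in 5% milk, probed overnight at 4 °C with rabbit monoclonal anti-FASN and anti-β-actin, then an HRP anti-rabbit secondary. Detection was by ECL, with densitometry normalized to β-actin; mean ± SD, n = 3.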
On the technique in general: Immunoblotting shows a protein as a band on a membrane.

The target in data set [7] is FASN (MAT, KR, DH, ER domains and ACP; AcAc-CoA reaction) (Gallus gallus, UniProt P12276). Put plainly: AcAc-CoA reduction reaction of FASN. Format: biochemical, chicken. Conditions: 10.0 μM phloretin. The method in brief:
as §2

For data set [8], the target named is FASN KR domain (β-ketoacyl reduction) (Gallus gallus, UniProt P12276). Put plainly: β-ketoacyl reduction partial reaction of FASN. Conditions: 10.0 μM phloretin. Format: biochemical, chicken. An outline of the steps: as §2
Data set [9] has as its target intracellular FASN in breast cancer cells (MDA-MB-231, MCF-7) (Homo sapiens, UniProt P49327). Put plainly: intracellular FASN activity assay. The class given is cell-based. The method in brief: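 After 24 h exposure, cells were trypsinized, washed three times and resuspended in cold PBS. They were sonicated at 4 °C and spun at 12,000 g for 15 min at 4 °C. Supernatant was assayed in 25 mM K-phosphate (pH 7.0) with 0.25 mM EDTA, 0.25 mM DTT, 30 μM Ac-CoA and 350 μM NADPH. Background A340 was read for 60 s, then Mal-CoA was added and FAS-dependent NADPH oxidation read for 60 s more. Mean ± SD, n = 3; ANOVA with Tukey.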

In data set [10] the test system is intracellular TG content in breast cancer cells (MDA-MB-231, MCF-7). Kind of data set: triglyceride. The class given is cell-based, human. To be noted: 24 h, p < 0.001.
The target in data set [11] is T1, FASN. To be noted: read-out: IC50, FASN inhibition; literature value; ref number not given; cited from earlier work.

T1 sequence (P12276 2-2512 limits assumed): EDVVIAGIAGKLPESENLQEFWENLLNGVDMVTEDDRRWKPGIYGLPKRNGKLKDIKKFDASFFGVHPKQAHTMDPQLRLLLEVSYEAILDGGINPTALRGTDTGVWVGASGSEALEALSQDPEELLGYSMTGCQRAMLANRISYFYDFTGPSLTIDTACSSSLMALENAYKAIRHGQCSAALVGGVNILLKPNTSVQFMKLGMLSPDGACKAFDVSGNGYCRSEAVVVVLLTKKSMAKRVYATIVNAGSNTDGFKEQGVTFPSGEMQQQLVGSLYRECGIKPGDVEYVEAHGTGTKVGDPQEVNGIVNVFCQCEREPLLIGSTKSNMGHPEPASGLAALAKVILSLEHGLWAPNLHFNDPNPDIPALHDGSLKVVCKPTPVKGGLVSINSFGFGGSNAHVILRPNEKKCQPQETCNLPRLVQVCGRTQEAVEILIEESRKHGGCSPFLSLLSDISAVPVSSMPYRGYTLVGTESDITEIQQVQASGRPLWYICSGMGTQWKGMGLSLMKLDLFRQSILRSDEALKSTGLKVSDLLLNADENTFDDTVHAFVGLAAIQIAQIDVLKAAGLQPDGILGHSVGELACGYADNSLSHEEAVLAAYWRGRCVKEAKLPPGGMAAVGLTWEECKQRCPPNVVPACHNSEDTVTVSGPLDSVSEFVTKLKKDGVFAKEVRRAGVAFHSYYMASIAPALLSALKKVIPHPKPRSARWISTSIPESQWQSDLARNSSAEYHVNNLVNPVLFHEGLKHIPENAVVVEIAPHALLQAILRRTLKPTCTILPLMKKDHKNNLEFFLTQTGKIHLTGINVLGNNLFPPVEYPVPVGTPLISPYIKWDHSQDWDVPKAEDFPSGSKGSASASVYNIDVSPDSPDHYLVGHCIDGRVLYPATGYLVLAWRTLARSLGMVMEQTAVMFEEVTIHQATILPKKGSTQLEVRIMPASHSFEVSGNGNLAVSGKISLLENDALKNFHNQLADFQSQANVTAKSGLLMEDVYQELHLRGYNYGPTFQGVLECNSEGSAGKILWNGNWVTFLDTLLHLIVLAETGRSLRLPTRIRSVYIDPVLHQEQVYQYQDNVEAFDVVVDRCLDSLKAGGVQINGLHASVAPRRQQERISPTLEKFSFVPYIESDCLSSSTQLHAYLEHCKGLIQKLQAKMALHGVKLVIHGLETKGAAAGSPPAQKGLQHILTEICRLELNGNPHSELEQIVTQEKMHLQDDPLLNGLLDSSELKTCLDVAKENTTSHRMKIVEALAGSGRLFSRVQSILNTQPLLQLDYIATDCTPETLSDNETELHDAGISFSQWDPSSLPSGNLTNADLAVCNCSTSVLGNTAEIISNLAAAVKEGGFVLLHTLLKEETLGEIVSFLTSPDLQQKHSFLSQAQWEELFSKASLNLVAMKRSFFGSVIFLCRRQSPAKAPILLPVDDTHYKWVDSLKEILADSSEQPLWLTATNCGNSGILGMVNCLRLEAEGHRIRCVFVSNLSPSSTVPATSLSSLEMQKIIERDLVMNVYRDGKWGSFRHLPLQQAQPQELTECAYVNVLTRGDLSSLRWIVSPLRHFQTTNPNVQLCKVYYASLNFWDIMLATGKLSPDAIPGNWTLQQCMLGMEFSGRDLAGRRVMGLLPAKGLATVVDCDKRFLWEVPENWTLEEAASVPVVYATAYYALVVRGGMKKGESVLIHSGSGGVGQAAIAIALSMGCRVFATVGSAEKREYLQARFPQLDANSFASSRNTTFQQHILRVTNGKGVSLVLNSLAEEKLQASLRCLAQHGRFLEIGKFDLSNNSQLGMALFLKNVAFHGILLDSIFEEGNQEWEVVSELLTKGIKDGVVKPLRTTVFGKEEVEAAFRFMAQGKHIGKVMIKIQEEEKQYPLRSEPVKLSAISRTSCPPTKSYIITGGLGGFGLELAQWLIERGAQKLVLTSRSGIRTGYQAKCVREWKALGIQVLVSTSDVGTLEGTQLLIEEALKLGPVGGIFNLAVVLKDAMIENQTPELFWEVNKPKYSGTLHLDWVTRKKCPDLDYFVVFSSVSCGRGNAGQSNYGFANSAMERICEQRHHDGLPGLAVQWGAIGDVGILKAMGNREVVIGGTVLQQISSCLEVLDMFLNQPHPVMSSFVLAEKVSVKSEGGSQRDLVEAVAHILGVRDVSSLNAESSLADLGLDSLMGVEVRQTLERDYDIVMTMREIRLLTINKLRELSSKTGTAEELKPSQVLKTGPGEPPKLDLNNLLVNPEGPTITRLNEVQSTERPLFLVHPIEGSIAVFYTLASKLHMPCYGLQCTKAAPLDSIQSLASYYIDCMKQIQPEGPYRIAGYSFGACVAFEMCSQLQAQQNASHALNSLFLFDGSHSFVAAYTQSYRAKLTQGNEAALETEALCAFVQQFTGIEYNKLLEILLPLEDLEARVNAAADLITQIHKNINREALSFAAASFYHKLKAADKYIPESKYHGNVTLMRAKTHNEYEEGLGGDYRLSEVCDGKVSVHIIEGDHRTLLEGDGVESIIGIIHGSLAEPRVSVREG
intracellular FASN in breast cancer cells (MDA-MB-231, MCF-7), sequence (P49327 whole entry): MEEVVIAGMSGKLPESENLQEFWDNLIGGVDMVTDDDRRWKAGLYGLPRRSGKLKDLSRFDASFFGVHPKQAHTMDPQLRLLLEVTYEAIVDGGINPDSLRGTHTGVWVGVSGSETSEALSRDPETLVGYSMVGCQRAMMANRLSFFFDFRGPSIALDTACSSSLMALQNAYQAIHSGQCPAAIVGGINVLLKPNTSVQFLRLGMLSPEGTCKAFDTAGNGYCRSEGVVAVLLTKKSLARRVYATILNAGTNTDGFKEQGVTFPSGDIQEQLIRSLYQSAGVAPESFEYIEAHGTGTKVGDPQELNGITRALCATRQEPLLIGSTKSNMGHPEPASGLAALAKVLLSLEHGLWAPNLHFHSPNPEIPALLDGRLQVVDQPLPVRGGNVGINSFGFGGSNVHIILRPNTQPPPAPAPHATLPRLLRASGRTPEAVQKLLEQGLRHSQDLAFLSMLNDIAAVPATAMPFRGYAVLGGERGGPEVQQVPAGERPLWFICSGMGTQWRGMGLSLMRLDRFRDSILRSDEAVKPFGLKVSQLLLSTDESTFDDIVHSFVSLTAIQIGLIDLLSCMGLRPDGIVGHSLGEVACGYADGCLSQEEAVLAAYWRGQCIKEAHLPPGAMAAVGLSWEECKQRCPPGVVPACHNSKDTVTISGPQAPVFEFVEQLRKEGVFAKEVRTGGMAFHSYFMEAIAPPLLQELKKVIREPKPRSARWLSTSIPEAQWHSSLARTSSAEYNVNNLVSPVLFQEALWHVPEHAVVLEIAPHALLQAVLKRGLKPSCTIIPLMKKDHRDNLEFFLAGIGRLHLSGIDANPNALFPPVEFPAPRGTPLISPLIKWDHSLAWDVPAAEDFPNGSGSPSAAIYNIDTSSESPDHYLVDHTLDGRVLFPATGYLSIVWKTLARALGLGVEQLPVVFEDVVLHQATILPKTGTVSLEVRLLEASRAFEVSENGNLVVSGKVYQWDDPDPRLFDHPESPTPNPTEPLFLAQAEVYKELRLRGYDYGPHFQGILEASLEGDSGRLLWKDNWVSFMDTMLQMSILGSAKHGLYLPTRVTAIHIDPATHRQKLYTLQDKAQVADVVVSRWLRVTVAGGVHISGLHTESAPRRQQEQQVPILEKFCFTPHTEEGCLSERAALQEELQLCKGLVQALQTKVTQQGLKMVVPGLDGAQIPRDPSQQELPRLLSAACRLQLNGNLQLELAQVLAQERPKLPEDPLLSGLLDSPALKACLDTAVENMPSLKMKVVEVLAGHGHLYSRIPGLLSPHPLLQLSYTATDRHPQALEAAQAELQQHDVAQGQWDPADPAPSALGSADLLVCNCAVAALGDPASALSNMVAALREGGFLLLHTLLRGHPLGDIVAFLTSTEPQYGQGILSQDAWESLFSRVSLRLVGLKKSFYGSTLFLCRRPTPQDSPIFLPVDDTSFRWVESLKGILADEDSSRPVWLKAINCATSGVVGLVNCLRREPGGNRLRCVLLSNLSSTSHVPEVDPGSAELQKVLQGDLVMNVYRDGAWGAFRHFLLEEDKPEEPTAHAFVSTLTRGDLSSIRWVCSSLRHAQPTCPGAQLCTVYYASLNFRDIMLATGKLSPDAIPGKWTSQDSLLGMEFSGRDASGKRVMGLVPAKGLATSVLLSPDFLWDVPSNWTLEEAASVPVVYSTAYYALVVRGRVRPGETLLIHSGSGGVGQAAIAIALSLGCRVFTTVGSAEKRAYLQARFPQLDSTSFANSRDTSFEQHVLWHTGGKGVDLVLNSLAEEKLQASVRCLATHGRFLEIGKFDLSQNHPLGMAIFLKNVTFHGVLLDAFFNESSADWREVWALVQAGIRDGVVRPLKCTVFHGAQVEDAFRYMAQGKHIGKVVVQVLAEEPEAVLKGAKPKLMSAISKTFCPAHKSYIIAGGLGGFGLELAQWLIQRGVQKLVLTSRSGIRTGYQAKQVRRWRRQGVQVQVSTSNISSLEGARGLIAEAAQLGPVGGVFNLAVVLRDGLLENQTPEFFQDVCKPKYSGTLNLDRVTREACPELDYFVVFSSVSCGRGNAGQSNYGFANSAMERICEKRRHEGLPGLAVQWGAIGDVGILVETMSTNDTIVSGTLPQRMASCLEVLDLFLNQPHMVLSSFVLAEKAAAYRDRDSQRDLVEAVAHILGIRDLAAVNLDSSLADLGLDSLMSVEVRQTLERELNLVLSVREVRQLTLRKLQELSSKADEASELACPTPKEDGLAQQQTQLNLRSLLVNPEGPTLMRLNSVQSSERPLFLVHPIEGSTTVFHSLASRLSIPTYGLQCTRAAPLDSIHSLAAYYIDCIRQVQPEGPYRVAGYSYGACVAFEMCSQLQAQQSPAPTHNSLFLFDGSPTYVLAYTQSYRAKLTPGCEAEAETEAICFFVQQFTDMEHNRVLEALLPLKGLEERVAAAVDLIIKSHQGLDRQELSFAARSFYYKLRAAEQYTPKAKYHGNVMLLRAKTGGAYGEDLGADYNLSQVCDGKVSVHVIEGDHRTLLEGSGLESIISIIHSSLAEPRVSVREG
FASN KR domain, sequence (P12276 2-2512 limits assumed): as the sequence (P12276 2-2512 limits assumed) above
FASN (MAT, KR, DH, ER domains and ACP; AcAc-CoA reaction), sequence (P12276 2-2512 limits assumed): as above
FASN ER domain (enoyl reduction), sequence (P12276 2-2512 limits assumed): as above

For `O=C(CCc1ccc(O)cc1)c1c(O)cc(O)cc1O` [phloretin, β-(4-hydroxyphenyl)-2,4,6-trihydroxypropiophenone], the “time-dependent inhibition of KR domain” value at FASN KR domain is reported as “no time-dependent inhibition was observed”. The IC50 is 101 µM with MCF-7, 81.4 µM in the data set on MDA-MB-231 and 4.9 ± 0.66 µM at FASN [3]. Moreover, the Ki at FASN [1] (substrate Ac-CoA) turned out to be 3.46 µM; at FASN [1] (substrate Mal-CoA), 5.69 µM. For the same molecule, the Inhibitory manner entry was “Competitive” at FASN [1] (substrate Ac-CoA varied, Mal-CoA 10 μM, NADPH 35 μM); “Mixed competitive and noncompetitive” on FASN [1] (substrate Mal-CoA varied, Ac-CoA 3 μM, NADPH 35 μM); “Uncompetitive” on FASN [1] (substrate NADPH varied, Ac-CoA 3 μM, Mal-CoA 10 μM). The “Inhibition constant K ii” value on FASN [1] (substrate Mal-CoA, enzyme–substrate complex) amounted to 9.41 µM; at FASN [1] (substrate NADPH) it was 1.80 µM. Also, on FASN [2] (Mal-CoA (10 μM) or NADPH (10 μM) vs no substrate), the “decrease of k obs by preincubation with Mal-CoA or NADPH” value is reported as 5–10%. The “k obs, FASN inactivation without any substrate” value at FASN [2] (control, same conditions without substrate) was 0.070 min^–1. In addition, on FASN [2] (phloretin 2 mg/mL, incubated at 25 °C), the “k obs, overall reaction activity of FASN” value worked out at 0.0264 min^–1. Also, the “k obs, FASN inactivation with Ac-CoA” value on FASN [2] (with Ac-CoA (10 μM)) is listed as 0.025 min^–1. Also, the “k obs, FASN inactivation with Mal-CoA” value on FASN [2] (with Mal-CoA (10 μM)) was 0.067 min^–1. Moreover, the “k obs, FASN inactivation with NADPH” value on FASN [2] (with NADPH (10 μM)) is 0.064 min^–1. Further, the inhibition at 10 µM on FASN [3] (read-out: inhibition of overall FASN activity) amounted to 81%. The “time of Cmax postdose” value in data set [4] (Sprague–Dawley rats, single 100 mg/kg dose) was 15 min. For the same molecule, the Cmax in [4] (oral doses of 200 and 300 mg/kg) is less than 10 µM. The oral bioavailability in data set [4] (rats, oral and intravenous routes) is given as 8.676%. Besides, in data set [5], the “enoyl reduction activity suppressed” value worked out at 4.8%. Further, the FASN protein content result in data set [6] was “significantly decreased”. The “AcAc-CoA reaction activity remained” value in data set [7] was 91.2%. Further, the “β-ketoacyl reduction activity suppressed” value in data set [8] stood at 3.5%. Moreover, the “lowest concentration with significant inhibition of intracellular FASN activity” value in data set [9] (p < 0.01, 24 h, breast cancer cells) was determined as 30 µM. Further, the inhibition at 90 µM in data set [9] (read-out: maximal inhibition of intracellular FASN enzymatic activity) was more than 50%. In addition, the “cellular TG levels” value in data set [10] is “marked concentration-dependent reduction”.

For `C/C=C/C/C=C/CCC(=O)[C@H]1O[C@H]1C(N)=O` [cerulenin], on FASN [11], the IC50 is 89 µM.

As to `O=C(O[C@@H]1Cc2c(O)cc(O)cc2O[C@@H]1c1cc(O)c(O)c(O)c1)c1cc(O)c(O)c(O)c1` [EGCG, epigallocatechin gallate, reference compound], the IC50 was 52 µM at FASN [11] and 50.5 ± 0.75 µM on FASN [3] (read-out: IC50, FASN overall reaction activity, chicken liver FASN, 37 °C).
